This note sets out measurements from PMC7644341 (Journal of natural products, 2020).

Marks after values point to notes of the source that are not given here.

Data set [1] is described as follows: Non-enzymatic stability. Conditions: for percent BAPC hydrolysis/cleavage (non-enzymatic) in phosphate buffer: pH 7.4, 48 h. Type of data set: physicochemical.
Data set [2] deals with tubulin. Description: Inhibition of [3H]colchicine binding to tubulin. To be noted: 1.0 μM tubulin, 5.0 μM [3H]colchicine. Summed up: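 Incubation was 10 min at 37 °C, when control binding is about 50% complete. Bound ligand was collected on paired filters and scintillation-counted at least 18 h later. Counts were corrected for filter-bound colchicine without tubulin, and percent inhibition was calculated against no-inhibitor controls.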

The target of data set [3] is T1, Rat NADPH-cytochrome P450 oxidoreductase (POR) supersomes (Rattus norvegicus, UniProt P00388).
T1 sequence (P00388 1-678): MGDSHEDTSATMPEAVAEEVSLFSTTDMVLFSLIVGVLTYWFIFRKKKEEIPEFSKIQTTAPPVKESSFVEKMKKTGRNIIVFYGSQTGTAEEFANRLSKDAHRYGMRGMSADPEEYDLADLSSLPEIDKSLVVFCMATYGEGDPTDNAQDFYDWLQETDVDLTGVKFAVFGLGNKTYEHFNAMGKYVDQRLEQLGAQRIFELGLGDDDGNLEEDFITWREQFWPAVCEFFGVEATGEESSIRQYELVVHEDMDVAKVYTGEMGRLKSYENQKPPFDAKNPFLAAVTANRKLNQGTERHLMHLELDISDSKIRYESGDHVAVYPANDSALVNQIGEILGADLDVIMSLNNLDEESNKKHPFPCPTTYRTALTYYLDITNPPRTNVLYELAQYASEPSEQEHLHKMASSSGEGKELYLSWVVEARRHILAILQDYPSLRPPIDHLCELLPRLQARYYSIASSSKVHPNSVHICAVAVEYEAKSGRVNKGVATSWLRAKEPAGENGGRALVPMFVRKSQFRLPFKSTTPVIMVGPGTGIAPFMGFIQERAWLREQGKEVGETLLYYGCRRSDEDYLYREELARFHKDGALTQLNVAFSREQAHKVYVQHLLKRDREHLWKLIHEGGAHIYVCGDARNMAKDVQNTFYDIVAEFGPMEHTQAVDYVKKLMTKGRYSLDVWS
Nature of the data set: NADPH-cytochrome P450 oxidoreductase cleavage assay. In kind it is in vitro ADME. To be noted: for percent BAPC cleavage by POR: 90 min, anaerobic, 37 °C, NC = no cleavage observed.

Data set [4] has as its system orthotopic 4T1-luc breast tumors. Description: In vivo dynamic bioluminescence imaging. On the set-up: species or system BALB/c mice. To be noted: 180 mg/kg IP single dose. The method, boiled down:
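Cells: 4T1-luc, firefly luciferase-expressing, grown in RPMI1640 with 10% FBS. 10⁶ cells in PBS with 30% Matrigel were implanted into the left upper ventral mammary fat pad of female BALB/cJ mice and grown 11 days to 10–12 mm. Baseline BLI was taken under 2% isoflurane after SC D-luciferin (120 mg/kg). Then a single IP dose of test compound was given (180 mg/kg in DPS, n=3), with vehicle and combretastatin A-4 phosphate (120 mg/kg) controls. Imaging (~20 min) was repeated at 4, 24 and 48 h with fresh luciferin, comparing area under the light-emission curve.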

Data set [5] deals with 4T1-luc tumors. Description: H&E histology of harvested tumors. Type of data set: in vivo, BALB/c mice. To be noted: 180 mg/kg IP. Summed up:
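4T1-luc orthotopic mammary fat pad tumors in female BALB/cJ mice were dosed once IP with test compound (180 mg/kg in DPS vehicle). Tumors were harvested at 72 h, or after further imaging at 96 h, when survivors were killed by cervical dislocation under isoflurane. They were stained with hematoxylin and eosin. Each tumor's histology was matched to its BLI response.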

In data set [6] the test system is A549 human lung cancer cell line. Nature of the data set: Differential cytotoxicity.

Consider `COc1ccc(/C=C\c2cc(OC)c(OC)c(OC)c2)c(OCc2ccc([N+](=O)[O-])s2)c1O` [compound 37, (Z)-6-Methoxy-2-((5-nitrothiophen-2-yl)methoxy)-3-(3,4,5-trimethoxystyryl)phenol], for which, in data set [1], the “percent BAPC hydrolysis/cleavage (non-enzymatic) in phosphate buffer” value is on record as 0^b %.
On to `COc1ccc(/C=C\c2cc(OC)c(OC)c(OC)c2)cc1O` [compound 42, combretastatin A-4], for which the “inhibition of colchicine binding % inhibition ± SD” value in data set [2] (compound at 1 μM) stood at 84±2%; in data set [2] (compound at 5 μM), 97±0.7%.
Consider “(Z)-3-Methoxy-2-(2-(5-nitrothiophen-2-yl)propoxy)-6-(3,4,5-trimethoxystyryl)-phenyl-4-methylbenzenesulfonate [compound 23]”, for which the “percent BAPC hydrolysis/cleavage (non-enzymatic) in phosphate buffer” value in data set [1] amounted to 0.84%. For the same molecule, the “percent BAPC cleavage by POR” value in data set [3] stood at 13.5%.
As to `COc1ccc(/C=C\c2cc(OC)c(OC)c(OC)c2)c(OC(C)c2ccc([N+](=O)[O-])s2)c1O` (centres unmarked) [compound 38, (Z)-6-Methoxy-2-(1-(5-nitrothiophen-2-yl)ethoxy)-3-(3,4,5-trimethoxystyryl)phenol], in data set [1], the “percent BAPC hydrolysis/cleavage (non-enzymatic) in phosphate buffer” value was 0.5^c %.
The same measure, in the same setting: with `COc1cc(/C=C\c2ccc(OC)c3c2OC(C)(c2ccc([N+](=O)[O-])s2)O3)cc(OC)c1OC` (centres unmarked) [compound 36, (Z)-4-Methoxy-2-methyl-2-(5-nitrothiophen-2-yl)-7-(3,4,5-trimethoxystyryl)-benzo[d][1,3]dioxole] the figure was 0%.
`COc1ccc(/C=C\c2cc(OC)c(OC)c(OC)c2)cc1OC(C)(C)c1ccc([N+](=O)[O-])s1` [compound 45, (Z)-2-(2-(2-Methoxy-5-(3,4,5-trimethoxystyryl)phenoxy)propan-2-yl)-5-nitrothiophene]: the “stability in phosphate buffer” value in data set [1] (pH 7.4, 24 h) is reported as “stable”. Moreover, the “percent BAPC cleavage by POR” value in data set [3] turned out to be 25%. In data set [3] (24 h, anaerobic conditions), the “cleavage by POR supersomes” value is given as “Complete cleavage”. In data set [4] (4 h, two of three mice), the “decrease in light emission (BLI)” value is given as greater than 80%. Besides, the “depression of light emission (BLI)” value in data set [4] (24 h, the two responding tumors) was greater than 75%. Also, the “light emission (BLI) recovery” value in data set [4] (by 48 h, the two responding tumors) was “substantial recovery”. The “tumor necrosis (H&E)” value in data set [5] (BLI-unresponsive tumor) turned out to be 47%; in data set [5] (tumor showing a strong BLI signal response), 55%.
As for `Nc1n[n+]([O-])c2ccccc2[n+]1[O-]` [Tirapazamine], the “hypoxia cytotoxicity ratio (HCR)” value in data set [6] (assays in which drug was washed out after 4 h) is greater than 62.
With `COc1ccc(/C=C\c2cc(OC)c(OC)c(OC)c2)c(OC(C)(C)c2ccc([N+](=O)[O-])s2)c1O` [compound 41, (Z)-6-Methoxy-2-((2-(5-nitrothiophen-2-yl)propan-2-yl)oxy)-3-(3,4,5-trimethoxystyryl)phenol], the “spontaneous hydrolysis in pH 7.4 buffer” value in data set [1] (first 150 min) is listed as “no apparent spontaneous hydrolysis”. Besides, the “hydrolysis in pH 7.4 buffer” value in data set [1] (incubated 24–48 h) is on record as “mostly hydrolyzed”. Moreover, the “percent BAPC hydrolysis/cleavage (non-enzymatic) in phosphate buffer” value in data set [1] is 100%.
In the case of `COc1cc(/C=C\c2ccc(OC)c(OCc3ccc([N+](=O)[O-])s3)c2O)cc(OC)c1OC` [compound 39, (Z)-3-Methoxy-2-((5-nitrothiophen-2-yl)methoxy)-6-(3,4,5-trimethoxystyryl)phenol], the “percent BAPC hydrolysis/cleavage (non-enzymatic) in phosphate buffer” value in data set [1] was 0^b %.
On the same count and under the same terms, with `COc1cc(/C=C\c2ccc(OC)c3c2OC(c2ccc([N+](=O)[O-])s2)O3)cc(OC)c1OC` (centres unmarked) [compound 35, (Z)-4-Methoxy-2-(5-nitrothiophen-2-yl)-7-(3,4,5-trimethoxystyryl)-benzo[d][1,3]dioxole] the figure was 0%.
With `Br.O=[N+]([O-])c1nccn1CC(O)CNCCBr` (centres unmarked) [RB6145], in data set [6] (A549, GI50 oxic versus anoxic, drug removal step omitted), the “hypoxia cytotoxicity ratio (HCR)” value is greater than 3.7.
For the molecule `COc1cc(/C=C\c2ccc(OC)c(OC(C)c3ccc([N+](=O)[O-])s3)c2O)cc(OC)c1OC` (centres unmarked) [compound 40, (Z)-3-Methoxy-2-(1-(5-nitrothiophen-2-yl)ethoxy)-6-(3,4,5-trimethoxystyryl)phenol], in data set [1], the “percent BAPC hydrolysis/cleavage (non-enzymatic) in phosphate buffer” value is 0^c %.
